Measurements published in ChEMBL document CHEMBL5226322, “Harnessing the Role of HDAC6 in Idiopathic Pulmonary Fibrosis: Design, Synthesis, Structural Analysis, and Biological Evaluation of Potent Inhibitors” (J Med Chem, 2021).
The source made the active and inactive calls. No cut-off for these calls is given here.

Columns and labels:
[1] = Metabolic stability in human liver microsome assessed as apparent decay constant at 5 uM in presence of NADPH incubated up to 60 mins by HPLC analysis; format: ADME; settings: microsomes, 1 h
In short: (§1)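 Compound at 5 μM, added in MeCN, incubated at 37 °C in 100 mM phosphate buffer pH 7.4 with 0.5 mg/mL human liver microsomal protein. Reaction started with an NADPH-generating system (2 mM NADPH, glucose-6-phosphate, G6P dehydrogenase, MgCl2). Stopped with MeCN at time points over 0–60 min. Remaining compound measured by RP-18 HPLC-UV at 254 nm, in triplicate. First-order depletion constant k; CLint = k × incubation volume / microsomal protein.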

[2] = molecular target: T1, Protein deacetylase HDAC6 (Homo sapiens, UniProt Q9UBN7); assay: Inhibition of human recombinant HDAC6 using ZMAL (Z-(Ac)Lys-AMC) as fluorogenic substrate incubated for 120 mins by microplate reader assay
T1 sequence (Q9UBN7 whole entry): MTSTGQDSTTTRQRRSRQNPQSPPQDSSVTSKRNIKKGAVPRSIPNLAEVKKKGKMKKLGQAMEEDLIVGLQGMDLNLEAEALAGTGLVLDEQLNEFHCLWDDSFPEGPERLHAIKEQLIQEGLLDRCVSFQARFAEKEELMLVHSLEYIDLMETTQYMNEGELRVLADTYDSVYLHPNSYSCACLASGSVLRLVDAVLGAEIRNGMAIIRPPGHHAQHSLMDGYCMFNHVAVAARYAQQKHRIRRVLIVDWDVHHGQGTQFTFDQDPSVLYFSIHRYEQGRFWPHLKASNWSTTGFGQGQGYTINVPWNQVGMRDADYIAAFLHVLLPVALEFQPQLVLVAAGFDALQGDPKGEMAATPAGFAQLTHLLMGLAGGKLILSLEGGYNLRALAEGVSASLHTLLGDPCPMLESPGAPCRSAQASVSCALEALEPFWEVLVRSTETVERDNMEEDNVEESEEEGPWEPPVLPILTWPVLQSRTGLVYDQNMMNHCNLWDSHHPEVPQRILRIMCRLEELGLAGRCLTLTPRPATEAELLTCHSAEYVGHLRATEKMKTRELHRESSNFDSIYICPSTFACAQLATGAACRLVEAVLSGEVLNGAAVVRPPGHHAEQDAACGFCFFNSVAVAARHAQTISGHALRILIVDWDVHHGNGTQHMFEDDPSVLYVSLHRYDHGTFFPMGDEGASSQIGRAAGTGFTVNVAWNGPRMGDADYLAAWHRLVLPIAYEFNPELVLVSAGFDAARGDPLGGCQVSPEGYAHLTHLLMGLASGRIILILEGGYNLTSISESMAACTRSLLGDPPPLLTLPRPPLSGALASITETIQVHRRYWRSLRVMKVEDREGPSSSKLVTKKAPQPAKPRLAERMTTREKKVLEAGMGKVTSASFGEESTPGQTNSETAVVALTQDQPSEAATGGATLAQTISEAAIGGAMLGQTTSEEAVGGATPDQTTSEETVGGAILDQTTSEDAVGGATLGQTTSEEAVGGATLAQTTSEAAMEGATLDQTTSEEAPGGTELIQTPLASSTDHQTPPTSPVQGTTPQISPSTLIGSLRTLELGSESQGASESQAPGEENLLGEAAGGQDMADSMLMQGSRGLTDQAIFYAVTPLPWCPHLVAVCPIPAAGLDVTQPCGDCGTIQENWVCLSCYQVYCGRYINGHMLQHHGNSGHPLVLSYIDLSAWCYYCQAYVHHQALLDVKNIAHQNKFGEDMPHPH

Airway basal cell [3] = assay: Inhibition of spheroid count in IPF patient derived human Airway basal cell assessed as reduction in sphere count at 20 to 50 nM incubated for 14 days by Bright-field microscopy analysis; format: functional, cell-based; settings: dose 20-50 nM, time 14.0 day
In short: (§2)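 Airway basal cells from bronchial brushings of IPF patients, 10⁴ cells in Matrigel on transwell inserts with 1:1 BEGM/DMEM. Treated 14 days (1–50 nM per methods; 0.1–50 nM per legend), medium changed every 7 days.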

Histone deacetylase 1 [4] = molecular target: T2, Histone deacetylase 1 (Homo sapiens, UniProt Q13547); assay: Inhibition of HDAC1 in human U87 cells assessed as increase in acetylation of histone H3 at 5 uM incubated for 30 hrs by western blot analysis; format: cell-based
T2 sequence (Q13547 whole entry): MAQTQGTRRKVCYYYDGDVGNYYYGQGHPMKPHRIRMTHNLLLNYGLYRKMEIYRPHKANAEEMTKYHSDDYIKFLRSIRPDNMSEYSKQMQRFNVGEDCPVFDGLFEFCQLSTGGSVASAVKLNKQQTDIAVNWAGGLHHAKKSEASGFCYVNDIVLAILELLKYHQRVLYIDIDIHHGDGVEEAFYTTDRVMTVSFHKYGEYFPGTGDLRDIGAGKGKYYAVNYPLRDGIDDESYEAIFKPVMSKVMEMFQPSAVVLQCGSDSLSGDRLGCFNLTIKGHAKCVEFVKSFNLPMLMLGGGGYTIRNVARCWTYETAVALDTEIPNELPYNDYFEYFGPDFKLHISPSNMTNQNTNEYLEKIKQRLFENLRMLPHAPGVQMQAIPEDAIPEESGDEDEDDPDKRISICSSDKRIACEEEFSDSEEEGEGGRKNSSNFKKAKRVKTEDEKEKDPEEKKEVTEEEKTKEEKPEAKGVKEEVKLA
In short: (§3)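 Whole lysates (35 μg) and acid-extracted histones (2 μg) run on SDS-PAGE and blotted for acetylated tubulin or acetyl-histone H3; GAPDH or H4 as loading controls.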

[5] = Metabolic stability in human liver microsome assessed as compound remaining at 5 uM in presence of NADPH by HPLC analysis; format: ADME; settings: liver microsomes, read-out: Stability; in short: as §1
[6] = molecular target: T3, Protein deacetylase HDAC6 (Homo sapiens) (UniProt Q9UBN7); assay: Inhibition of HDAC6 in human NB-4 cells assessed as increase in acetylation of alpha-tubulin at 5 uM incubated for 30 hrs by western blot analysis; format: cell-based; in short: as §3
T3 sequence (whole entry): T1 sequence (Q9UBN7 whole entry)

[7] = Inhibition of spheroid count in IPF patient derived human Airway basal cell incubated for 14 days by Bright-field microscopy analysis; format: functional, cell-based; in short: as §2
[8] = Metabolic stability in human liver microsome assessed as intrinsic clearance at 5 uM in presence of NADPH incubated up to 60 mins by HPLC analysis; format: ADME; settings: microsomes, 1 h; in short: as §1
[9] = Chemical stability of the compound at pH 3 incubated for 24 hrs by HPLC-UV analysis; format: physicochemical; settings: buffer, read-out: Stability
In short: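 Compound from 10 mM DMSO stock diluted to 250 μM (2.5% DMSO) in 50 mM acetic acid, pH 3.0. Held 24 h at 25 °C with orbital shaking. Analysed by RP-18 HPLC with UV at 254 nm. Percent remaining = peak area at 24 h / peak area at T0 × 100. Run in triplicate and averaged.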

[10] = Inhibition of cell proliferation in IPF patient derived human Airway basal cell incubated for 14 days by MTT assay; format: functional, cell-based; settings: 336 h
In short: (§4)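 IPF patient airway basal cell 3D organoid cultures (10⁴ cells in Matrigel, 1:1 BEGM/DMEM) treated 14 days at 1–50 nM, medium changed weekly. Proliferation read by colorimetric MTT on day 14. Mean ± SEM of triplicates, n=3; repeated-measures ANOVA/Friedman test. Reported IC50 is the mean of the count-based and MTT-based IC50s.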

Airway basal cell [11] = assay: Inhibition of cell proliferation in IPF patient derived human Airway basal cell at 20 to 50 nM incubated for 14 days by MTT assay; format: functional, cell-based; settings: dose 20-50 nM, time 14.0 day; in short: as §4
Histone deacetylase 1 [12] = molecular target: T2, Histone deacetylase 1; assay: Inhibition of human recombinant HDAC1 using ZMAL (Z-(Ac)Lys-AMC) as fluorogenic substrate incubated for 120 mins by microplate reader assay
Homo sapiens = organism: Homo sapiens; assay: Inhibition of broncho-sphere formation in IPF patient derived human lung organoid assessed as inhibition of 3D organoid formation at 0.1 to 50 nM incubated for 14 days by Bright-field microscopy analysis; format: functional; settings: dose 0.1-50 nM, time 14.0 day; in short: as §2

With `CN1CCC2(CC1)c1ccccc1N(Cc1ccc(C(=O)NO)cc1)C2c1ccccc1F` (racemic) the K [1] was 0.01297 min⁻¹, the IC50 [2] was 28.5 nM and the inhibition (Airway basal cell [3]) was “Active”. For the same molecule, the inhibition (Histone deacetylase 1 [4]) was “Active”, the remaining at 5 µM [5] was 100% and the inhibition [6] was “Active”. It also gave an IC50 [7] of 6.38 nM, a CLH [8] of 27.43 µL/min/mg and a remaining at 24 h [9] of 98%. For the same molecule, the IC50 [10] was 0.16 nM, the inhibition (Airway basal cell [11]) was “Active” and the IC50 (Histone deacetylase 1 [12]) was 4850 nM. The inhibition (Homo sapiens) was “Dose-Dependent Effect”.
For `CC1(C)c2ccccc2N(Cc2ccc(C(=O)NO)cc2)C1c1cccnc1` (racemic), the K [1] was 0.01357 min⁻¹, the IC50 [2] was 41.9 nM and the inhibition (Airway basal cell [3]) was “Active”. The inhibition (Histone deacetylase 1 [4]) was “inactive”, the remaining at 5 µM [5] was 100% and the inhibition [6] was “Active”. It also gave an IC50 [7] of 7.31 nM, a CLH [8] of 25.46 µL/min/mg and a remaining at 24 h [9] of 89%. For the same molecule, the IC50 [10] was 7.31 nM, the inhibition (Airway basal cell [11]) was “Active” and the IC50 (Histone deacetylase 1 [12]) was 5330 nM. For the same molecule, the inhibition (Homo sapiens) was “Dose-Dependent Effect”.
